Source: PubChem BioAssay (several laboratories)
A selection: hits, their analogues and other compounds. The true share with any hit is near 1.4%.
Tn7 DDE FP: DD(E)-Tn7 binding inhibition, primary FP screen; inhibition, % at 8.3 µM; FP displacement of FITC-Tn7 peptide from fibrin DD(E); 0% = median of compound wells per plate; 370,000 tested, 0.13% active; P02675;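 active = inhibition above the mean of compounds falling within the control limits plus 3 SD of them, cut at about 14% in these data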
Target sequence (P02675 whole entry, looked up): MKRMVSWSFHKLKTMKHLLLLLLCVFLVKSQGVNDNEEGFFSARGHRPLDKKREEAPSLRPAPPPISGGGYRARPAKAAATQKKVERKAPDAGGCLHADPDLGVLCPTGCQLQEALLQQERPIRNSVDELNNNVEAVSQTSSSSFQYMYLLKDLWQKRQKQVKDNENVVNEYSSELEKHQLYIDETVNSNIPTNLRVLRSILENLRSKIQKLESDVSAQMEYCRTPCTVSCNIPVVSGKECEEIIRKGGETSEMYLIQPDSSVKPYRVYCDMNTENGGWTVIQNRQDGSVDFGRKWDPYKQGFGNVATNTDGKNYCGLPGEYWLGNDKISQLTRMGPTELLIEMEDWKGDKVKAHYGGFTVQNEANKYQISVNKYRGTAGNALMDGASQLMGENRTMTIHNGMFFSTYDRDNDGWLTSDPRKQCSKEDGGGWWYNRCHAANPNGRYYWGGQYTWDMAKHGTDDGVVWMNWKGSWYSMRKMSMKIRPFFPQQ
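Assay system: human fibrin DD(E). Input: DD(E) 2 µM final. Medium: Tris buffer with calcium and detergent, pH 7.8. Compound dosing: single point at 8.3 µM. Timing: 10 min plus 3 h, room temperature. Technique: fluorescence polarization of the labelled Tn7 tracer. Read-out: percent inhibition. Replicates: singlicate testing.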
Tn6 DDE FP: DD(E)-Tn6 binding inhibition, primary FP screen | Fibrin DD(E) TRITC-Tn6 fluorescence polarization displacement | inhibition, % at 8.3 µM | 370,000 tested, 0.21% active | AID 720509;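 active = inhibition above a per-campaign cutoff: mean of compounds within control limits plus 3 SD, cut at about 15% in these data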
RTF Ca sens act: increases calcium sensitivity of human cardiac regulated thin filaments. activation, % at 7.2 µM. P19429+P45379. 340,000 tested, 0.24% active. IANBD-labeled TnC RTF fluorescence at EC20 calcium; 0% EC20 calcium, 100% full calcium;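 active = activation above the mean over all tested compounds plus 3 SD, cut at about 30% in these data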;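 note: rise in fluorescence read as greater calcium sensitivity of cardiac thin filaments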
RTF Ca sens inh: cardiac RTF calcium desensitization. inhibition, % at 7.15 µM. 340,000 tested, 0.12% active. P19429+P45379. IANBD-labeled cardiac RTF, Ca2+ fluorescence. AID 493244;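 active = inhibition above the mean inhibition of all tested compounds plus 3 SD, cut at about 17% in these data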;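 note: assay run at fixed EC70 calcium of 1.6 mM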
CRFBP-R2 block: blocks CRF-induced signaling of the CRF-BP/CRF-R2 complex; HEK293 CRF-R2/CRF-BP, CRF-induced calcium fluorescence; inhibition, % at 11.8 µM; 350,000 tested, 0.59% active; AID 588475;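 active = inhibition of the ligand-induced calcium signal above about 50% at the single tested concentration, limit read from the data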
CRFR2-BP ag: CRF-BP/CRF-R2 complex agonism. HEK293 CRF-R2/CRF-BP, calcium dye fluorescence (FLIPR); percent of saturating CRF peptide response. activation, % at 13.2 µM. 350,000 tested, 0.46% active. AID 588473;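 active = activation of at least 50%, plus an integration ratio under a set limit after plate pattern correction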
A number is an active result.

For Nc1nc2n(n1)C(c1cccc(Br)c1)CC(c1ccc(F)cc1)N2 (stereo not given) the results were Tn7 DDE FP inactive, Tn6 DDE FP inactive, RTF Ca sens act inactive, RTF Ca sens inh inactive, CRFBP-R2 block inactive and CRFR2-BP ag 54.3.
`CC(C)c1ccc(NC(=S)NCc2ccc3c(c2)OCO3)cc1` gave Tn7 DDE FP inactive, Tn6 DDE FP inactive, RTF Ca sens act inactive, RTF Ca sens inh inactive, CRFBP-R2 block inactive and CRFR2-BP ag inactive.
`C[C@@H]1CC=C[C@@H]2[C@H]1C(=O)N(Cc1ccccc1)[C@H]2c1cccc(C#Cc2ccccc2)c1` gave Tn7 DDE FP inactive, Tn6 DDE FP inactive, RTF Ca sens act inactive, RTF Ca sens inh inactive, CRFBP-R2 block inactive and CRFR2-BP ag inactive.
CC(C)(C)NC(=O)C(c1ccccn1)N(C(=O)C1CSC(=O)C1)c1cccc(F)c1 (stereo not given) was read as Tn7 DDE FP inactive, Tn6 DDE FP inactive, RTF Ca sens act inactive, RTF Ca sens inh inactive, CRFBP-R2 block 70 and CRFR2-BP ag inactive.
Screening O=C(Nc1ccc(NC(=O)c2ccccc2Cl)c(Cl)c1)c1ccccn1 returned Tn7 DDE FP inactive and Tn6 DDE FP inactive.
For CCOc1cc(/C=N/NC(=O)c2ccccc2-n2cccc2)ccc1O the results were Tn7 DDE FP inactive, Tn6 DDE FP inactive, RTF Ca sens act inactive, RTF Ca sens inh inactive, CRFBP-R2 block inactive and CRFR2-BP ag inactive.
For CCOc1ccc(-c2cc(C(=O)OC)c3n(c2=O)CCC3)cc1 the results were Tn7 DDE FP inactive and Tn6 DDE FP inactive.
Screening Cc1ccc(-n2c(O)c(/C=C3/C(c4ccccc4)=Nc4ccccc43)c(=O)[nH]c2=O)cc1 returned Tn7 DDE FP inactive, Tn6 DDE FP inactive, RTF Ca sens act inactive, RTF Ca sens inh inactive, CRFBP-R2 block inactive and CRFR2-BP ag inactive.
Screening Cc1ccc(S(=O)(=O)N2c3ccccc3OCC2c2ccccc2)cc1 (stereo not given) returned Tn7 DDE FP inactive, Tn6 DDE FP inactive, RTF Ca sens act inactive, RTF Ca sens inh inactive, CRFBP-R2 block 50.1 and CRFR2-BP ag inactive.
Screening C#CCN1C(=O)S/C(=C/C=C/c2ccc(N(C)C)cc2)C1=O returned Tn7 DDE FP inactive, Tn6 DDE FP inactive, RTF Ca sens act inactive, RTF Ca sens inh inactive, CRFBP-R2 block inactive and CRFR2-BP ag 85.
For c1ccc(Cn2c(SC3CCCCC3)nnc2-c2cccnc2)cc1 the results were Tn7 DDE FP inactive and Tn6 DDE FP inactive.
O=C(O)c1ccccc1-c1ccc(/C=C2\SC(=O)N(c3ccccc3)C2=O)o1 was read as Tn7 DDE FP inactive, Tn6 DDE FP inactive, RTF Ca sens act inactive, RTF Ca sens inh inactive, CRFBP-R2 block inactive and CRFR2-BP ag inactive.
Fc1ccccc1-c1n[nH]c(=S)n1N=Cc1ccc(OCc2ccccc2)cc1 was read as Tn7 DDE FP inactive and Tn6 DDE FP inactive.
`COc1ccc(OCC(O)CN2CCc3ccccc3C2)cc1` (stereo not given) gave Tn7 DDE FP inactive, Tn6 DDE FP inactive, RTF Ca sens act inactive, RTF Ca sens inh inactive, CRFBP-R2 block 56 and CRFR2-BP ag inactive.
O=C(CN(CC1CCCO1)C(=O)CCC(=O)Nc1ccccn1)NCC1CCCO1 (stereo not given) was read as Tn7 DDE FP inactive, Tn6 DDE FP inactive, RTF Ca sens act inactive, RTF Ca sens inh inactive, CRFBP-R2 block inactive and CRFR2-BP ag inactive.
For O=C(OCc1ccc2c(c1)OCO2)c1ccc(S(=O)(=O)N2CCCC2)cc1 the results were Tn7 DDE FP inactive, Tn6 DDE FP inactive, RTF Ca sens act inactive, RTF Ca sens inh inactive, CRFBP-R2 block 114 and CRFR2-BP ag inactive.
COc1cc(OC)c2ccc(=O)oc2c1C(CCN1CCOCC1)c1ccc2c(c1)OCO2 (stereo not given) was read as Tn7 DDE FP inactive, Tn6 DDE FP inactive, RTF Ca sens act inactive, RTF Ca sens inh inactive, CRFBP-R2 block 76.1 and CRFR2-BP ag inactive.
CCOC(=O)c1ccc(NC(=O)CN2C(=O)CSC2=O)cc1 was read as Tn7 DDE FP inactive, Tn6 DDE FP inactive, RTF Ca sens act inactive, RTF Ca sens inh inactive, CRFBP-R2 block 102 and CRFR2-BP ag inactive.
`CC(C)(C)OC(=O)C1[C@H](O)C=CC[C@H]1S(=O)c1ccccc1` (stereo not given in full) gave Tn7 DDE FP inactive and Tn6 DDE FP inactive.
Screening COc1cc(NS(=O)(=O)c2ccc(C)cc2)c2ncccc2c1 returned Tn7 DDE FP inactive, Tn6 DDE FP inactive, RTF Ca sens act inactive, RTF Ca sens inh inactive, CRFBP-R2 block inactive and CRFR2-BP ag inactive.
C[C@H]1CN([C@@H](C)CO)C(=O)Cc2cc(NS(C)(=O)=O)ccc2O[C@@H]1CN(C)Cc1ccc(Cl)c(Cl)c1 was read as Tn7 DDE FP inactive, Tn6 DDE FP inactive, RTF Ca sens act inactive, RTF Ca sens inh inactive, CRFBP-R2 block 55 and CRFR2-BP ag inactive.
Screening O=c1c2ccccc2nc2n1C(CBr)CN2 (stereo not given) returned Tn7 DDE FP inactive, Tn6 DDE FP inactive, RTF Ca sens act inactive, RTF Ca sens inh inactive, CRFBP-R2 block 65 and CRFR2-BP ag inactive.
For COc1ccc(CCC(=O)Nc2sccc2C#N)cc1 the results were Tn7 DDE FP inactive, Tn6 DDE FP inactive, CRFBP-R2 block inactive and CRFR2-BP ag inactive.
Screening Cc1ccc(-n2c(SCC(=O)N/N=C/C=C\c3ccccc3[N+](=O)[O-])nnc2-c2ccccc2)cc1 returned Tn7 DDE FP inactive and Tn6 DDE FP inactive.
COc1cc(NC(=S)NCc2ccco2)cc(OC)c1 was read as Tn7 DDE FP inactive, Tn6 DDE FP inactive, RTF Ca sens act inactive, RTF Ca sens inh inactive, CRFBP-R2 block 96 and CRFR2-BP ag inactive.
`CCOP(=O)(CC(C(C)=O)C(O)c1ccccc1)OCC` (stereo not given) gave Tn7 DDE FP 14, Tn6 DDE FP inactive, RTF Ca sens act inactive, RTF Ca sens inh inactive, CRFBP-R2 block inactive and CRFR2-BP ag inactive.
Screening COc1ccccc1C/C(N)=N/OC(=O)COc1cc(C)cc(C)c1C returned Tn7 DDE FP inactive, Tn6 DDE FP inactive, RTF Ca sens act inactive, RTF Ca sens inh inactive, CRFBP-R2 block inactive and CRFR2-BP ag inactive.
Screening COc1ccc2nc(N3CCC(O)CC3)c(C#N)cc2c1 returned Tn7 DDE FP inactive, Tn6 DDE FP inactive, RTF Ca sens act inactive, RTF Ca sens inh inactive, CRFBP-R2 block inactive and CRFR2-BP ag 51.5.
`O=C(NCc1cccs1)c1cc(-c2cccs2)on1` gave Tn7 DDE FP inactive, Tn6 DDE FP 91, RTF Ca sens act inactive, RTF Ca sens inh inactive, CRFBP-R2 block inactive and CRFR2-BP ag inactive.
O=c1[nH]nc(Cc2ccc(Cl)cc2Cl)c2ccccc12 was read as Tn7 DDE FP inactive, Tn6 DDE FP inactive, RTF Ca sens act inactive, RTF Ca sens inh inactive, CRFBP-R2 block inactive and CRFR2-BP ag inactive.
CCOC(=O)c1sc(NC(=S)NC(=O)c2ccc(OC)cc2)nc1C was read as Tn7 DDE FP inactive, Tn6 DDE FP inactive, RTF Ca sens act inactive, RTF Ca sens inh inactive, CRFBP-R2 block inactive and CRFR2-BP ag inactive.
`Cc1ccc(-c2nc(C3CCCN(S(=O)(=O)c4ccc(Cl)s4)C3)no2)cc1` (stereo not given) gave Tn7 DDE FP inactive and Tn6 DDE FP inactive.
